ChEMBL document CHEMBL1126047, “Novel non-nucleoside inhibitors of HIV-1 reverse transcriptase. 2. Tricyclic pyridobenzoxazepinones and dibenzoxazepinones” (J Med Chem, 1992)

Columns and labels:
[1] = biological target: Human immunodeficiency virus type 1 reverse transcriptase (Human immunodeficiency virus 1) (UniProt Q72547); assay: Inhibition of HIV-1 reverse transcriptase at a concentration of 1 uM
Procedure, shortened: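 Recombinant p66/p51 heterodimer RT (>95% homogeneous) at 0.5 nM, with poly(rC):oligo(dG) 0.8 µg/mL and 500 nM [3H]dGTP. Compound in DMSO, diluted in buffer; enzyme-started, 1 h at room temperature. TCA/pyrophosphate-precipitated product filtered and counted; inhibition versus no-compound reactions.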

[2] = biological target: Human immunodeficiency virus type 1 reverse transcriptase (Human immunodeficiency virus 1, UniProt Q72547); assay: In vitro inhibitory activity against HIV-1 reverse transcriptase.
[3] = tested on: T-cell; assay: In vitro inhibitory activity against HIV-1(IIIB) replication in human T-cells (c8166).; format: functional, cell-based
Procedure, shortened: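 CD4+ human T-cell line c8166 infected with HIV-1 IIIB. Syncytia formation scored, with IC50 taken as the concentration giving a 50% reduction in centers of syncytia.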

| SMILES | inhibition [1] | IC50 [2] | IC50 [3] |
| --- | --- | --- | --- |
| COC(=N)c1cc(C)cc2c1N(C)C(=O)c1cccnc1O2 | 0% |  |  |
| CCCN1C(=O)c2cccnc2Oc2ncccc21 | 5% |  |  |
| Cc1cc(CO)c2c(c1)Oc1ncccc1C(=O)N2C | 39% |  |  |
| CCCN1C(=O)c2cc(N)ccc2Oc2cccc(C)c21 | 70% | 260 nM |  |
| CCN1C(=O)c2cccnc2Oc2cccc([N+](=O)[O-])c21 | 58% | 343 nM |  |
| CCCN1C(=O)c2ccccc2[S+]([O-])c2ccccc21 (configuration not stated) | 20% |  |  |
| CC(C)CN1C(=O)c2ccccc2Oc2ncccc21 | 29% |  |  |
| COc1ccc2c(c1)Oc1ncccc1C(=O)N2C | 24% |  |  |
| CN1C(=O)c2cc(CN)ccc2Oc2ccccc21 | 0% |  |  |
| Cc1cccc2c1NC(=O)c1cc(N)ccc1O2 | 31% |  |  |
| CCN1C(=O)c2cc([N+](=O)[O-])ccc2Oc2ccccc21 | 23% |  |  |
| CCN1C(=O)c2cc(N)ccc2Oc2cccc(C)c21 | 90% | 60 nM |  |
| CCN1C(=O)c2cccnc2Oc2cc(C)cc(C)c21 | 92% | 29 nM |  |
| CCN1C(=O)c2cccnc2Oc2cc(C)cc(C#N)c21 | 96% | 19 nM |  |
| CCN1C(=O)c2cccnc2Oc2ccccc21 | 25% |  |  |
| CN1C(=O)c2cccnc2Oc2cc(F)ccc21 | 3% |  |  |
| Cc1cc(C)c2c(c1)Oc1ccccc1C(=O)N2 | 39% |  |  |
| CN1C(=O)c2cc(C#N)ccc2Oc2ccccc21 | 12% |  |  |
| CCN1C(=O)c2ccccc2Oc2nc(Cl)ccc21 | 35% |  |  |
| CC(C)N1C(=O)c2ccccc2Oc2ccccc21 | 73% | 340 nM |  |
| Cc1ccc2c(c1)Oc1ccc(O)cc1C(=O)N2C | 58% | 640 nM |  |
| Cc1cc(C)c2c(c1)Oc1ccc(N)cc1C(=O)N2C | 95% | 20 nM |  |

| SMILES | inhibition [1] | IC50 [2] | IC50 [3] |
| --- | --- | --- | --- |
| CCCN1C(=O)c2ccccc2Oc2nc(Cl)ccc21 | 68% | 210 nM |  |
| CCN1C(=O)c2cc(N)ccc2Oc2ccc(C)cc21 | 76% | 240 nM |  |
| Cc1cc2c(cc1C)N(C)C(=O)c1cc(N)cnc1O2 | 72% | 322 nM |  |
| CCCN1C(=O)c2cccnc2Oc2ccccc21 | 31% |  |  |
| Cc1cc(C)c2c(c1)Oc1ccc(C#N)cc1C(=O)N2C | 77% | 50 nM | 31 nM |
| Cc1cc(N)c2c(c1)Oc1ncccc1C(=O)N2C | 53% | 1000 nM |  |
| Cc1ccc2c(c1)Oc1ccc(N)cc1C(=O)N2C | 96% | 30 nM |  |
| CCCN1C(=O)c2cc(N)ccc2Oc2cc(C)ccc21 | 84% | 130 nM |  |
| CN1C(=O)c2ccccc2Oc2nc(Cl)ccc21 | 21% |  |  |
| Cc1cc2c(c(S(C)(=O)=O)c1)N(C)C(=O)c1cccnc1O2 | 27% |  |  |
| CCCN1C(=O)c2ccccc2S(=O)(=O)c2ccccc21 | 31% |  |  |
| CCCN1C(=O)c2ccccc2Oc2ccccc21 | 72% | 375 nM |  |
| Cc1ccc2c(c1)Oc1ncccc1C(=O)N2 | 5% |  |  |
| CN1C(=O)c2cccnc2Oc2cc([N+](=O)[O-])ccc21 | 0% |  |  |
| CCN1C(=O)c2cc(N)cnc2Oc2cc(C)cc(C)c21 | 93% | 27 nM | 54 nM |
| CN1C(=O)c2cccnc2Oc2ccccc21 | 23% |  |  |
| Cc1cc2c(c(C(=O)O)c1)N(C)C(=O)c1cccnc1O2 | 0% |  |  |
| CCCN1C(=O)c2ccccc2Sc2ccccc21 | 77% | 400 nM |  |
| CN1C(=O)c2ccccc2Oc2ccccc21 | 20% |  |  |
| Cc1cc2c(c(C(N)=O)c1)N(C)C(=O)c1cccnc1O2 | 31% |  |  |
| CN1C(=O)c2ccccc2Oc2cc(N)ccc21 | 20% |  |  |
| CCCN1C(=O)c2cc(N)ccc2Oc2cc(C)c(C)cc21 | 87% | 165 nM |  |

| SMILES | inhibition [1] | IC50 [2] | IC50 [3] |
| --- | --- | --- | --- |
| CCN1Cc2ccccc2Oc2ccccc21 | 12% |  |  |
| CN1C(=O)c2cccnc2Oc2cc(O)ccc21 | 14% |  |  |
| CCCN1C(=O)c2cc(N)ccc2Oc2c(C)cc(C)cc21 | 52% | 900 nM |  |
| CCN1C(=O)c2cccnc2Oc2cc(C)cc(N)c21 | 73% | 132 nM |  |
| Cc1cccc2c1N(C)C(=O)c1ccccc1O2 | 36% |  |  |
| CCCN1C(=O)c2cc(N)ccc2Oc2ccc(C)c(C)c21 | 63% | 670 nM |  |
| O=C1c2ccccc2Oc2ccccc2N1O | 15% |  |  |
| CCN1C(=O)c2cccnc2Oc2cc(C)cc([N+](=O)[O-])c21 | 85% | 31 nM |  |
| CN1C(=O)c2ccc(N)cc2Oc2ccccc21 | 19% |  |  |
| C=CCN1C(=O)c2cccnc2Oc2ccccc21 | 40% |  |  |
| Cc1ccc2c(c1)Oc1ncc([N+](=O)[O-])cc1C(=O)N2C | 0% |  |  |
| CCN1C(=O)c2cc(N)ccc2Oc2ccccc21 | 82% | 145 nM |  |
| CN1C(=O)c2cc(N)ccc2Oc2ccccc21 | 73% | 180 nM |  |
| CCCN1C(=S)c2ccccc2Oc2ccccc21 | 46% | 2200 nM |  |
| CCCN1C(=O)c2cc(N)ccc2Oc2ccc(C)cc21 | 53% |  |  |
| CCN1C(=S)c2cccnc2Oc2cc(C)cc(C)c21 | 82% | 90 nM |  |
| CN1C(=O)c2ccccc2Oc2ncccc21 | 2% |  |  |
| CCN1C(=O)c2ccccc2Oc2ccccc21 | 54% | 560 nM |  |
| Cc1cc(C)c2c(n1)Oc1ccccc1C(=O)N2C | 25% |  |  |
| Cc1ccc2c(c1)Oc1ccccc1C(=O)N2C | 66% | 600 nM |  |
| Cc1cc(C)c2c(c1)Oc1ccc(O)cc1C(=O)N2C | 80% | 63 nM | 88 nM |
| COC(=O)c1cc(C)cc2c1N(C)C(=O)c1cccnc1O2 | 95% | 22 nM |  |

| SMILES | inhibition [1] | IC50 [2] | IC50 [3] |
| --- | --- | --- | --- |
| Cc1ccc2c(c1)Oc1ncc(N)cc1C(=O)N2C | 57% | 250 nM |  |
| CSCCN1C(=O)c2ccccc2Oc2nc(Cl)ccc21 | 79% | 72 nM |  |
| CN(C)c1ccc2c(c1)Oc1ncccc1C(=O)N2C | 34% |  |  |
| Cc1cc(C)c2c(c1)Oc1ncc(N)cc1C(=O)N2C | 92% | 46 nM | 115 nM |
| C=CCN1C(=O)c2ccccc2Oc2ccccc21 | 58% | 465 nM |  |
| CN1C(=O)c2cccnc2Oc2cccc(C#N)c21 | 29% |  |  |
| CCN1C(=O)c2cc(N)cnc2Oc2cc(C)c(C)cc21 | 83% | 71 nM |  |
| Cc1cc2c(c([N+](=O)[O-])c1)N(C)C(=O)c1cccnc1O2 | 85% | 23 nM |  |
| O=C1Nc2ccccc2Oc2ccccc21 | 30% |  |  |
| Cc1cc2c(cc1C)N(C(C)C)C(=O)c1cc(N)cnc1O2 | 89% | 45 nM |  |
| CNc1ccc2c(c1)C(=O)N(C)c1ccccc1O2 | 40% |  |  |
| CCN1C(=O)c2cccnc2Oc2cccc(N)c21 | 33% |  |  |
| CCN1C(=O)c2cc(N)ccc2Oc2cc(C)cc(C)c21 | 95% | 43 nM |  |
| Cc1ccc2c(c1)Oc1ncccc1C(=O)N2C | 43% |  |  |
| Cc1ccc2c(c1)Oc1ccc(C#N)cc1C(=O)N2C | 69% | 280 nM |  |
| CN1C(=O)c2cccnc2Oc2cc(N)ccc21 | 0% |  |  |
| Cc1cc(C)c2c(c1)Oc1ccccc1C(=O)N2C | 86% | 57 nM | 38 nM |
| CON1C(=O)c2ccccc2Oc2ccccc21 | 36% |  |  |
| Cc1cc(C#N)c2c(c1)Oc1ncccc1C(=O)N2C | 88% | 55 nM |  |
